Laboratory results reported in PMC10357933 (RSC Medicinal Chemistry, 2023).
Like-named read-outs stand apart in the source and are kept apart here.

Assays:
Conductometry in DMSO = format: physicochemical; conditions: for Conductivity ΛM: 1.0 mM solution in DMSO; for Increase of molecular conductivity upon 10-fold dilution: diluted solutions 0.1 to 1.0 mM in DMSO
Summary of the method: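 Test compound dissolved at 1.0 mM, or as indicated, in freshly distilled DMSO (conductivity ≤3 × 10−8 […]). Conductivity measured at 25 ± 2 °C immediately after complete dissolution, then after 24 h and after 48 h.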

3CL^pro (SARS-CoV-2) = 3CL^pro (SARS-CoV-2) (Severe acute respiratory syndrome coronavirus 2, UniProt P0DTD1); format: biochemical
PL^pro (SARS-CoV-2) = PL^pro (SARS-CoV-2) (Severe acute respiratory syndrome coronavirus 2, UniProt P0DTD1); experiment: biochemical
SARS-CoV-2 B.1 = experiment: Antiviral activity against SARS-CoV-2 in Caco-2-F03 cells; format: cell-based; conditions: for Effect on viral activity at higher dosages: overlapping with toxicity
PL^pro (SARS-CoV) = PL^pro (SARS-CoV) (Severe acute respiratory syndrome coronavirus, UniProt P0C6X7); format: biochemical; conditions: read-out: IC50 PL^pro (SARS-CoV)
SARS-CoV-2 PL^pro [1] = target: T1, SARS-CoV-2 PL^pro (Severe acute respiratory syndrome coronavirus 2, UniProt P0DTD1); experiment: Zn-ejection assay with FluoZin-3; format: biochemical; conditions: 0.5 μM PLpro, 100 min
SARS-CoV-2 PL^pro [2] = target: T1, SARS-CoV-2 PL^pro; experiment: Michaelis-Menten kinetics with SARS-CoV-2 PLpro; format: biochemical
CaCo-2 cells = experiment: Toxicity against host cells; format: cell-based, human; conditions: 25 to 500 μM, 24 h / 48 h
Summary of the method: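 Caco-2 cells were grown to almost confluent monolayers in 96-well plates. Test compound was given as a DMSO stock (DMSO 0.2%) diluted in DMEM with 1% fetal calf serum and 50 mg L−1 gentamicin, at 25–500 μM. Exposure was 24 h and 48 h at 37 °C/5% CO2. Viability was measured by crystal violet staining as % of untreated control, in three independent experiments.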

[3] = 3CL^pro, 50 μM, ± SD of 2 experiments
[4] = read-out: IC50 PL^pro (SARS-CoV-2), mean ± SD of 2 independent experiments

SMILES | Conductivity ΛM (Conductometry in DMSO; 24 h) [S mol^−1 cm^2] | Conductivity ΛM (Conductometry in DMSO; 48 h) [S mol^−1 cm^2] | Conductivity ΛM (Conductometry in DMSO; start) [S mol^−1 cm^2] | Percentage of activity of the enzyme in presence of 50 μM of the test compound (3CL^pro (SARS-CoV-2); [3]) [%] | IC50 (PL^pro (SARS-CoV-2); [4]) [nM] | also measured
CCn1c[n+](CC)c2ccccc21.[Cl][Ag] [Ag-1a, 1,3-Diethyl benzimidazolium silver(I) chloride] | 3.09 | 3.31 | 3.00 | 106 ± 2 | 210 ± 30 | –
CCn1c[n+](CC)c2ccccc21.[Ag][I] [Ag-1b, 1,3-Diethyl-benzimidazolium silver(I) iodide] | 9.31 | 9.70 | 8.44 | 110 ± 0 | 240 ± 110 | Effect on viral activity at higher dosages (SARS-CoV-2 B.1): completely terminated viral activity
CCn1c[n+](CC)c2ccc(OC)cc21.[Cl][Ag] [Ag-2a, 1,3-Diethyl-5-methoxy-benzimidazolium silver(I) chloride] | 3.13 | 3.37 | 2.94 | 98 ± 15 | 180 ± 20 | –
CCn1c[n+](CC)c2ccc(OC)cc21.[Ag][I] [Ag-2b, 1,3-Diethyl-5-methoxy-benzimidazolium silver(I) iodide] | 9.25 | 9.82 | 9.19 | 115 ± 4 | 430 ± 60 | –
CC(C)n1c[n+](C(C)C)c2ccccc21.[Cl][Ag] [Ag-3a, 1,3-Diisopropyl benzimidazolium silver(I) chloride] | 2.70 | 2.67 | 2.34 | 116 ± 5 | 210 ± 20 | Increase of molecular conductivity upon 10-fold dilution (Conductometry in DMSO): 2–4 fold
CC(C)n1c[n+](C(C)C)c2ccccc21.[Ag][I] [Ag-3b, 1,3-Diisopropyl benzimidazolium silver(I) iodide] | 7.00 | 6.69 | 6.67 | 111 ± 14 | 190 ± 40 | Increase of molecular conductivity upon 10-fold dilution (Conductometry in DMSO): only slightly increased; Effect on viral activity at higher dosages (SARS-CoV-2 B.1): completely terminated viral activity
COc1ccc2c(c1)n(C(C)C)c[n+]2C(C)C.[Cl][Ag] [Ag-4a, 1,3-Diisopropyl-5-methoxy-benzimidazolium silver(I) chloride] | 2.25 | 2.40 | 2.15 | 115 ± 4 | 220 ± 110 | –
COc1ccc2c(c1)n(C(C)C)c[n+]2C(C)C.[Ag][I] [Ag-4b, 1,3-Diisopropyl-5-methoxy-benzimidazolium silver(I) iodide] | 6.92 | 7.32 | 6.72 | 116 ± 2 | 390 ± 70 | Enzymatic activity (% of untreated control) (PL^pro (SARS-CoV-2); 0.75 μM, after 60 min): approx. 40%; Enzymatic turnover (% of untreated control) (PL^pro (SARS-CoV-2); 0.75 μM, from beginning up to 30 min of exposure): approx. 60%; IC50 (PL^pro (SARS-CoV)): 13700 ± 1020 nM; Zn ejection efficacy (SARS-CoV-2 PL^pro [1]; 1.0 μM compound): low efficacy; Zn ejection efficacy (SARS-CoV-2 PL^pro [1]; 10 μM compound): high efficacy; Mechanism of inhibition (SARS-CoV-2 PL^pro [2]; Lineweaver-Burk, parallel lines): uncompetitive enzyme inhibitor; Ki (enzyme-substrate-inhibitor complex) (SARS-CoV-2 PL^pro [2]; uncompetitive model): 480 ± 220 nM; Cytotoxicity against almost confluent Caco-2 cell layers (CaCo-2 cells): non-toxic up to 500 μM; IC50 (SARS-CoV-2 B.1; read-out: IC50 antiviral efficacy (spike protein staining)): 580 nM
O=[N+]([O-])[O-].[Ag+] [AgNO3, silver nitrate, reference compound] | 38 | 38 | 38 | 97 ± 6 | 700 ± 270 | Conductivity (Conductometry in DMSO; in DMSO, periods up to 48 h): 38 S mol^−1 cm^2; IC50 (PL^pro (SARS-CoV)): 12000 ± 870 nM
CCN(CC)C(=S)SSC(=S)N(CC)CC [Disulfiram, reference compound] | – | – | – | – | – | Zn ejection efficacy (SARS-CoV-2 PL^pro [1]; 1.0 μM compound): low efficacy; Zn ejection efficacy (SARS-CoV-2 PL^pro [1]; 10 μM compound): high efficacy
CC(=O)O.[Ag+].c1ccc(CN2[CH-]N(Cc3ccccc3)C(c3ccccc3)=C2c2ccccc2)cc1 [SBC3, reference compound] | 2.25 | 2.31 | 2.15 | – | – | Increase of molecular conductivity upon 10-fold dilution (Conductometry in DMSO): 2–4 fold; Inhibition of 3CL^pro enzymatic activity (3CL^pro (SARS-CoV-2)): some moderate inhibition; Percentage of activity of the enzyme in presence of 50 μM of the test compound (3CL^pro (SARS-CoV-2)): >50 (70 ± 4%); IC50 (3CL^pro (SARS-CoV-2); read-out: IC50 3CL^pro (SARS-CoV-2)): > 50000 nM; IC50 (PL^pro (SARS-CoV-2); read-out: IC50 PL^pro (SARS-CoV-2)): 260 ± 30 nM
COc1ccc2c(c1)n(C(C)C)c[n+]2C(C)C [compound 4, 1,3-Diisopropyl-5-methoxy-benzimidazolium iodide] | – | – | – | – | – | IC50 (PL^pro (SARS-CoV-2)): > 100000 nM
